According to ChEMBL document CHEMBL5143728, “Next-Generation Diprovocims with Potent Human and Murine TLR1/TLR2 Agonist Activity That Activate the Innate and Adaptive Immune Response” (J Med Chem, 2022):

Tests used:
Toll-like receptor 1/2 = Toll-like receptor 1/2 (Homo sapiens, UniProt O60603+Q15399); experiment: Agonist activity at TLR1/TLR2 in human THP-1 derived macrophages assessed as stimulation of TNF alpha release measured for 4 hrs by ELISA based assay relative to diprovocim-1; type: cell-based; set-up: Activity: concentration or dose not given beside the values
In short: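 THP-1 cells differentiated with 100 nM PMA in RPMI/10% FBS for 24 h, washed, then rested 24 h in fresh medium. Seeded at 0.5 × 10⁵ cells/well and exposed to graded compound concentrations for 4 h, with final DMSO held at 0.1%. LPS served as positive control and DMSO as negative control. Supernatant human TNF-α was read by ELISA. EC50 from duplicate means.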

[1] = target: Toll-like receptor 1/2 (Mus musculus) (UniProt Q9QUN7+Q9EPQ1); experiment: Agonist activity at TLR1/TLR2 in wild type C57BL/6J mouse macrophages assessed as stimulation of TNF alpha release measured for 4 hrs by ELISA based assay relative to diprovocim-1; type: cell-based; set-up: Activity: concentration or dose not given beside the values; conditions: Macrophage
In short: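 Thioglycolate-elicited peritoneal macrophages from wild type C57BL/6J mice, harvested by PBS lavage 4 d after i.p. 4% thioglycolate. Cultured in DMEM/10% FBS at 37 °C, 5% CO2, seeded at 1 × 10⁵ cells/well and exposed to graded compound concentrations for 4 h, with final DMSO ≤0.5% held constant. LPS served as positive control. Supernatant mouse TNF-α was read by ELISA. EC50 from duplicate means.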

Activity (Toll-like receptor 1/2) [%]	Activity ([1]; filed as agonist) [%]	Activity (Toll-like receptor 1/2; filed as agonist) [%]	Activity [1] [%]	SMILES
30	110			C#CCOCC(=O)OCCCCCCCCCCCCNC(=O)[C@@H]1CN(C(=O)c2ccc(C(=O)N3C[C@@H](C(=O)N[C@H]4C[C@@H]4c4ccccc4)[C@H](C(=O)N[C@H]4C[C@@H]4c4ccccc4)C3)cc2)C[C@H]1C(=O)N[C@H]1C[C@@H]1c1ccccc1
	130	100		CC(C)(C)OC(=O)c1ccc(C(=O)NCC(=O)OCCCCCCCCCCCCNC(=O)[C@@H]2CN(C(=O)c3ccc(C(=O)N4C[C@@H](C(=O)N[C@H]5C[C@@H]5c5ccccc5)[C@H](C(=O)N[C@H]5C[C@@H]5c5ccccc5)C4)cc3)C[C@H]2C(=O)N[C@H]2C[C@@H]2c2ccccc2)cc1
	400	110		CC(C)(C)OC(=O)C(=O)NCC(=O)OCCCCCCCCCCCCNC(=O)[C@@H]1CN(C(=O)c2ccc(C(=O)N3C[C@@H](C(=O)N[C@H]4C[C@@H]4c4ccccc4)[C@H](C(=O)N[C@H]4C[C@@H]4c4ccccc4)C3)cc2)C[C@H]1C(=O)N[C@H]1C[C@@H]1c1ccccc1
	50	100		O=C(O)c1ccc(C(=O)NCCOCCCCCCCCCCCCNC(=O)[C@@H]2CN(C(=O)c3ccc(C(=O)N4C[C@@H](C(=O)N[C@H]5C[C@@H]5c5ccccc5)[C@H](C(=O)N[C@H]5C[C@@H]5c5ccccc5)C4)cc3)C[C@H]2C(=O)N[C@H]2C[C@@H]2c2ccccc2)cc1
	70	100		CC(C)(C)OC(=O)CNC(=O)CCCCCCCCCCCNC(=O)[C@@H]1CN(C(=O)c2ccc(C(=O)N3C[C@@H](C(=O)N[C@H]4C[C@@H]4c4ccccc4)[C@H](C(=O)N[C@H]4C[C@@H]4c4ccccc4)C3)cc2)C[C@H]1C(=O)N[C@H]1C[C@@H]1c1ccccc1
	110	90		Cc1ccc(S(=O)(=O)n2cnc(C[C@H](NC(=O)OC(C)(C)C)C(=O)OCCCCCCCCCCCCNC(=O)[C@@H]3CN(C(=O)c4ccc(C(=O)N5C[C@@H](C(=O)N[C@H]6C[C@@H]6c6ccccc6)[C@H](C(=O)N[C@H]6C[C@@H]6c6ccccc6)C5)cc4)C[C@H]3C(=O)N[C@H]3C[C@@H]3c3ccccc3)c2)cc1
		110	30	O=C(O)CNC(=O)CCCCCCCCCCCNC(=O)[C@@H]1CN(C(=O)c2ccc(C(=O)N3C[C@@H](C(=O)N[C@H]4C[C@@H]4c4ccccc4)[C@H](C(=O)N[C@H]4C[C@@H]4c4ccccc4)C3)cc2)C[C@H]1C(=O)N[C@H]1C[C@@H]1c1ccccc1
	300	100		Nc1ccc(C(=O)OCCCCCCCCCCCCNC(=O)[C@@H]2CN(C(=O)c3ccc(C(=O)N4C[C@@H](C(=O)N[C@H]5C[C@@H]5c5ccccc5)[C@H](C(=O)N[C@H]5C[C@@H]5c5ccccc5)C4)cc3)C[C@H]2C(=O)N[C@H]2C[C@@H]2c2ccccc2)cc1
	180	100		CC(C)[C@H](NC(=O)OC(C)(C)C)C(=O)OCCCCCCCCCCCCNC(=O)[C@@H]1CN(C(=O)c2ccc(C(=O)N3C[C@@H](C(=O)N[C@H]4C[C@@H]4c4ccccc4)[C@H](C(=O)N[C@H]4C[C@@H]4c4ccccc4)C3)cc2)C[C@H]1C(=O)N[C@H]1C[C@@H]1c1ccccc1
	120	100		[N-]=[N+]=NCC(=O)OCCCCCCCCCCCCNC(=O)[C@@H]1CN(C(=O)c2ccc(C(=O)N3C[C@@H](C(=O)N[C@H]4C[C@@H]4c4ccccc4)[C@H](C(=O)N[C@H]4C[C@@H]4c4ccccc4)C3)cc2)C[C@H]1C(=O)N[C@H]1C[C@@H]1c1ccccc1
	160	110		CC(C)(C)OC(=O)c1ccc(C(=O)NCCOCCCCCCCCCCCCNC(=O)[C@@H]2CN(C(=O)c3ccc(C(=O)N4C[C@@H](C(=O)N[C@H]5C[C@@H]5c5ccccc5)[C@H](C(=O)N[C@H]5C[C@@H]5c5ccccc5)C4)cc3)C[C@H]2C(=O)N[C@H]2C[C@@H]2c2ccccc2)cc1
	250	120		O=C(CNC(=O)C(=O)O)OCCCCCCCCCCCCNC(=O)[C@@H]1CN(C(=O)c2ccc(C(=O)N3C[C@@H](C(=O)N[C@H]4C[C@@H]4c4ccccc4)[C@H](C(=O)N[C@H]4C[C@@H]4c4ccccc4)C3)cc2)C[C@H]1C(=O)N[C@H]1C[C@@H]1c1ccccc1
	170	100		O=C(CNC(=O)OCC1c2ccccc2-c2ccccc21)OCCCCCCCCCCCCNC(=O)[C@@H]1CN(C(=O)c2ccc(C(=O)N3C[C@@H](C(=O)N[C@H]4C[C@@H]4c4ccccc4)[C@H](C(=O)N[C@H]4C[C@@H]4c4ccccc4)C3)cc2)C[C@H]1C(=O)N[C@H]1C[C@@H]1c1ccccc1
	540	100		O=C(OCCCCCCCCCCCCNC(=O)[C@@H]1CN(C(=O)c2ccc(C(=O)N3C[C@@H](C(=O)N[C@H]4C[C@@H]4c4ccccc4)[C@H](C(=O)N[C@H]4C[C@@H]4c4ccccc4)C3)cc2)C[C@H]1C(=O)N[C@H]1C[C@@H]1c1ccccc1)c1ccc(O)cc1
	120	100		COC(=O)NCC(=O)OCCCCCCCCCCCCNC(=O)[C@@H]1CN(C(=O)c2ccc(C(=O)N3C[C@@H](C(=O)N[C@H]4C[C@@H]4c4ccccc4)[C@H](C(=O)N[C@H]4C[C@@H]4c4ccccc4)C3)cc2)C[C@H]1C(=O)N[C@H]1C[C@@H]1c1ccccc1
	190	90		CC(C)(C)OC(=O)c1ccc(C(=O)OCCCCCCCCCCCCNC(=O)[C@@H]2CN(C(=O)c3ccc(C(=O)N4C[C@@H](C(=O)N[C@H]5C[C@@H]5c5ccccc5)[C@H](C(=O)N[C@H]5C[C@@H]5c5ccccc5)C4)cc3)C[C@H]2C(=O)N[C@H]2C[C@@H]2c2ccccc2)cc1
	200	80		C[C@H](NC(=O)OC(C)(C)C)C(=O)OCCCCCCCCCCCCNC(=O)[C@@H]1CN(C(=O)c2ccc(C(=O)N3C[C@@H](C(=O)N[C@H]4C[C@@H]4c4ccccc4)[C@H](C(=O)N[C@H]4C[C@@H]4c4ccccc4)C3)cc2)C[C@H]1C(=O)N[C@H]1C[C@@H]1c1ccccc1
	140	100		CC[C@H](C)[C@H](NC(=O)OC(C)(C)C)C(=O)OCCCCCCCCCCCCNC(=O)[C@@H]1CN(C(=O)c2ccc(C(=O)N3C[C@@H](C(=O)N[C@H]4C[C@@H]4c4ccccc4)[C@H](C(=O)N[C@H]4C[C@@H]4c4ccccc4)C3)cc2)C[C@H]1C(=O)N[C@H]1C[C@@H]1c1ccccc1
	540	90		CC(C)(C)OC(=O)Nc1ccc(C(=O)OCCCCCCCCCCCCNC(=O)[C@@H]2CN(C(=O)c3ccc(C(=O)N4C[C@@H](C(=O)N[C@H]5C[C@@H]5c5ccccc5)[C@H](C(=O)N[C@H]5C[C@@H]5c5ccccc5)C4)cc3)C[C@H]2C(=O)N[C@H]2C[C@@H]2c2ccccc2)cc1
	90	90		CC(C)(C)OC(=O)NCC(=O)NCCCCCCCCCCCCNC(=O)[C@@H]1CN(C(=O)c2ccc(C(=O)N3C[C@@H](C(=O)N[C@H]4C[C@@H]4c4ccccc4)[C@H](C(=O)N[C@H]4C[C@@H]4c4ccccc4)C3)cc2)C[C@H]1C(=O)N[C@H]1C[C@@H]1c1ccccc1
	220	100		CC(C)(C)OC(=O)NNC(=O)OCCCCCCCCCCCCNC(=O)[C@@H]1CN(C(=O)c2ccc(C(=O)N3C[C@@H](C(=O)N[C@H]4C[C@@H]4c4ccccc4)[C@H](C(=O)N[C@H]4C[C@@H]4c4ccccc4)C3)cc2)C[C@H]1C(=O)N[C@H]1C[C@@H]1c1ccccc1
	150	90		CC(C)(C)OC(=O)NCCOCCOCCOCCOCCC(=O)OCCCCCCCCCCCCNC(=O)[C@@H]1CN(C(=O)c2ccc(C(=O)N3C[C@@H](C(=O)N[C@H]4C[C@@H]4c4ccccc4)[C@H](C(=O)N[C@H]4C[C@@H]4c4ccccc4)C3)cc2)C[C@H]1C(=O)N[C@H]1C[C@@H]1c1ccccc1
	150	100		CSCC[C@H](NC(=O)OC(C)(C)C)C(=O)OCCCCCCCCCCCCNC(=O)[C@@H]1CN(C(=O)c2ccc(C(=O)N3C[C@@H](C(=O)N[C@H]4C[C@@H]4c4ccccc4)[C@H](C(=O)N[C@H]4C[C@@H]4c4ccccc4)C3)cc2)C[C@H]1C(=O)N[C@H]1C[C@@H]1c1ccccc1
	100	90		CC(C)(C)OC(=O)N1CCC[C@H]1C(=O)OCCCCCCCCCCCCNC(=O)[C@@H]1CN(C(=O)c2ccc(C(=O)N3C[C@@H](C(=O)N[C@H]4C[C@@H]4c4ccccc4)[C@H](C(=O)N[C@H]4C[C@@H]4c4ccccc4)C3)cc2)C[C@H]1C(=O)N[C@H]1C[C@@H]1c1ccccc1
	370	100		CC(C)(C)OC(=O)N[C@@H](COCc1ccccc1)C(=O)OCCCCCCCCCCCCNC(=O)[C@@H]1CN(C(=O)c2ccc(C(=O)N3C[C@@H](C(=O)N[C@H]4C[C@@H]4c4ccccc4)[C@H](C(=O)N[C@H]4C[C@@H]4c4ccccc4)C3)cc2)C[C@H]1C(=O)N[C@H]1C[C@@H]1c1ccccc1
	140	100		O=C(CO)OCCCCCCCCCCCCNC(=O)[C@@H]1CN(C(=O)c2ccc(C(=O)N3C[C@@H](C(=O)N[C@H]4C[C@@H]4c4ccccc4)[C@H](C(=O)N[C@H]4C[C@@H]4c4ccccc4)C3)cc2)C[C@H]1C(=O)N[C@H]1C[C@@H]1c1ccccc1
	120	100		O=C(O)c1ccc(C(=O)OCCCCCCCCCCCCNC(=O)[C@@H]2CN(C(=O)c3ccc(C(=O)N4C[C@@H](C(=O)N[C@H]5C[C@@H]5c5ccccc5)[C@H](C(=O)N[C@H]5C[C@@H]5c5ccccc5)C4)cc3)C[C@H]2C(=O)N[C@H]2C[C@@H]2c2ccccc2)cc1
	100	100		O=C(CNC(=O)C(F)(F)F)OCCCCCCCCCCCCNC(=O)[C@@H]1CN(C(=O)c2ccc(C(=O)N3C[C@@H](C(=O)N[C@H]4C[C@@H]4c4ccccc4)[C@H](C(=O)N[C@H]4C[C@@H]4c4ccccc4)C3)cc2)C[C@H]1C(=O)N[C@H]1C[C@@H]1c1ccccc1
